Assay outcomes: PubChem BioAssay, Broad Institute
Rows were chosen to be rich in hits. Some 2.6% of all compounds tested hit in one or more screens of this group.
F508del corr = F508del CFTR correction, initial screen, CFBE line, single point. AID 720511, 2013. 350,000 tested, 0.36% active. CFBE cells, YFP halide quenching; stimulated with forskolin plus potentiator P3; % fluorescence drop versus neutral controls. activity (quench increase), % at 7.58 µM;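 active means mean added fluorescence quench of at least 8% versus neutral control, with both replicates also reaching 8%; inconclusive means only one of the mean or replicate conditions met; inactive means mean below 8% and not both replicates reaching 8%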;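 further: cells transiently co-express mutant CFTR-F508del with the halide-sensitive YFP; corrector assay measuring rescue of mutant channel to the surface after 24 h compound exposure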
ERAP1 HTS inh = human ERAP1 aminopeptidase inhibitors, primary screen, biochemical, single point, plate reader; recombinant ERAP1, Leu-AMC fluorescence, 60 min; inhibition, % at 10.7 µM; 340,000 tested, 0.15% active;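 active means mean replicate inhibition of at least 30%, or all replicates individually reaching that 30% level; inactive means mean below 30% and not every replicate reaching it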;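 further: 0% = neutral control wells and 100% = L-leucinethiol positive control wells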
Target sequence (Q9NZ08 whole entry, looked up): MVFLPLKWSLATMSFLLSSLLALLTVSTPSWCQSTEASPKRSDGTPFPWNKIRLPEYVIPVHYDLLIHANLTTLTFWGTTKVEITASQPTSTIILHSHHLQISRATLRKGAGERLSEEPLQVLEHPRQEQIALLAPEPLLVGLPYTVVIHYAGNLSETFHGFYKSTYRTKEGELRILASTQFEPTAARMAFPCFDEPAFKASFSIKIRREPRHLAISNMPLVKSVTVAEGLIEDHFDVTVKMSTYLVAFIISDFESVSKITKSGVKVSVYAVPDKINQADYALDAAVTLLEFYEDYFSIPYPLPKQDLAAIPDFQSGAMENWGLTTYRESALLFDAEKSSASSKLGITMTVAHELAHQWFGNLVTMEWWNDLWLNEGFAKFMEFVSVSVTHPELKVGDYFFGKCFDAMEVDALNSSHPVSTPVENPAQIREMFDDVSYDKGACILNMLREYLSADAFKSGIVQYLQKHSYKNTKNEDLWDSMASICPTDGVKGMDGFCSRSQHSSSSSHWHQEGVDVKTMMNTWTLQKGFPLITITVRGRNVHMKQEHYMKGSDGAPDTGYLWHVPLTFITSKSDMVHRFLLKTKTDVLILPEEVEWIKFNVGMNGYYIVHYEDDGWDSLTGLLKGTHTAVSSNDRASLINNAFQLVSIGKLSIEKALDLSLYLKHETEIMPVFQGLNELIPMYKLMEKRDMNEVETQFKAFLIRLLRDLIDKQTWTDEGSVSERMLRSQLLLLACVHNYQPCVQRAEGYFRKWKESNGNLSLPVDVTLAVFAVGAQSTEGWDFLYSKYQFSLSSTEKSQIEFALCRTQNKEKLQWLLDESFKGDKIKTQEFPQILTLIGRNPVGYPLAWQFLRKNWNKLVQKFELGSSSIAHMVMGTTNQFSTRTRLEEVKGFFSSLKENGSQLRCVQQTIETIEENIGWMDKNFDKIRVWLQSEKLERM
miR-122 sensor = miR-122 Renilla sensor signal increase in Huh7, primary screen, miR-122 inhibitor project, cell-based, single point, plate reader; Huh7 miR-122 Renilla luciferase sensor, 48 h; neutral wells = 0, positive control = 100; activation (reporter increase), % at 12.5 µM; 340,000 tested, 0.3% active;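 active means mean replicate activation score at least 90 and every replicate individually at or above 90; inconclusive means only one of the two criteria met; inactive means neither criterion met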;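 further: higher luciferase means less miR-122 activity so hits act as miR-122 inhibitors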
E-sel inducer = E-selectin induction in HUVECs, primary screen, imaging, HUVEC, immunofluorescence imaging, single point. activation, % at 7.58 µM. AID 686992, 2013. normalized: neutral wells 0, TNF-alpha wells 100. 260,000 tested, 0.37% active. P16581;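 active means mean E-selectin-positive cell signal at least 10% of the positive control, reached in at least 60% of replicates, without over 20% cell loss; inconclusive means no rule given, readout overlaps actives, possibly toxicity-flagged; inactive means the rest, including those meeting only one limit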
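assay system = HUVEC, human umbilical vein endothelial cells | input = 3,000 HUVEC seeded per well | medium = EGM-2 growth medium on 0.1% gelatin-coated wells | dosing = one compound dose added by pin transfer | signal = immunofluorescence imaging | read-out basis = % PE-positive cells | control set = TNF-alpha, DMSO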
DENV2 CPE = inhibitors of DENV2 cytopathic effect, primary screen, cell-based, plate reader, single concentration | DENV2-infected cells, cytopathic effect rescue | 350,000 tested, 1.7% active | CPE inhibition, % at 9.99 µM; in the data active means CPE inhibition above about 20%, passing the limit was not always enough; inconclusive means no clear call, values can overlap the other calls; tested in BHK-21 cells;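 further: 0% = median of neutral control wells and 100% = median of positive control wells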
GSIS activator = GLuc luminescence reporter in INS-1E cells, primary screen for activators of glucose-dependent secretion of insulin. INS-1E GLuc reporter insulin secretion, 2-3 h. activation, % at 16.6 µM. 370,000 tested, 0.61% active;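 active means lowest replicate activation of at least 40%, so every replicate reaches that level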;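 further: 0% = median of neutral control wells and 100% = median of IBMX positive control wells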
* hit, by the source's call; u = inconclusive; x = not tested or not shown; ! = a repeat was not active; [ ] = another dose, or the depositor's remark.

SMILES | F508del corr | ERAP1 HTS inh | miR-122 sensor | E-sel inducer | DENV2 CPE | GSIS activator
Cc1cc(-c2ccccc2)n2nc(N)nc2n1 | 2.5 | -1.7 | -0.9 | 5.1 | -8.2 | 48.6*
CC(=O)c1c(C)[nH]c(C(=O)OCc2nnc(-c3ccc([N+](=O)[O-])cc3)o2)c1C | 9.2* | -0.6 | 4.1 | -0.5 | -7.1 | -4.8
COc1ccc(S(=O)(=O)NC2CCCCCC2)c(OC)c1 | 0.2 | -2.1 | 28.9 | 0.8 | u | 13.4
COC(=O)/C=C/c1ccccc1S(=O)(=O)N(Cc1ccccc1)Cc1ccco1 | 8.3* | x | 63.6 | -0.1 | x | 6.5
CC(=O)OCCCCCCCCCCC[N+]1(C)CCCCC1 | 1.9 | 88.0* | 3.2 | 3.5 | 0.7 | 9.9
CCc1noc(C)c1C(=O)N(CCOC)c1c(N)n(CC(C)C)c(=O)[nH]c1=O | 2.4 | 95.2* | -5.1 | 0.2 | -4.4 | 13.8
COC(=O)C1=C(C)N(Cc2ccccc2C(F)(F)F)C(=NCc2ccc(C(F)(F)F)cc2)NC1c1ccc(C(F)(F)F)cc1 (stereo unspecified) | 3.3 | -3.4 | x | 1.6 | x | x
COc1ccccc1S(=O)(=O)N[C@H]1CC[C@H](CC(=O)NCc2cc(F)cc(F)c2)O[C@H]1CO | -2.7 | -1.5 | x | -0.6 | -16.1 | 9.7
Cc1cc(C(=O)Nc2cccc3c2O[C@@H](CN(C)CC2CCCCC2)[C@H](C)CN([C@H](C)CO)C3=O)n(C)n1 | 1.7 | 1.1 | 3.3[16.7 µM] | -2.3 | -10.2 | 16.3
CNC[C@H]1OCCCC[C@@H](C)Oc2ccc(NS(=O)(=O)c3cn(C)cn3)cc2C(=O)N([C@@H](C)CO)C[C@H]1C | -0.4 | x | 25.0[16.7 µM] | 0.0 | 64.3* | 20.4
O=c1c2ccccc2oc2ccccc12 | 2.0 | -0.7 | -4.0 | x | 13.7 | 15.2
O=c1c2ccccc2oc2cc(-c3ccc4[nH]ccc4c3)ccc12 | 10.4* | 1.6 | 19.4 | 1.8 | 2.0 | x
COc1cccc(S(=O)(=O)N(C)C[C@@H]2Oc3cc(C4=CCCC4)ccc3S(=O)(=O)N([C@@H](C)CO)C[C@H]2C)c1 | 9.3* | 0.5 | 28.8[16.7 µM] | -0.3 | -3.5 | 42.6
COC(=O)[C@@]1(Cc2ccccc2)[C@H]2C(=O)N(Cc3ccccc3)C(=O)[C@H]2[C@H]2CN=C(SCc3ccc(Cl)cc3)N21 | -1.4 | 0.4 | -2.8 | -2.1 | 84.5* | -7.1
Cc1ccccc1-n1nc2c(c1NC(=O)c1cc3ccccc3oc1=O)CS(=O)C2 (stereo unspecified) | x | x | -1.9 | x | x | x
O=C(NCCCN1CCCC1=O)c1cc(S(=O)(=O)N2CCOCC2)c(Cl)cc1Cl | 17.1* | 0.6 | 1.2 | 0.4 | 11.2 | 7.3
CCCCCc1c(-c2ccccc2)ncn1CCc1ccccc1OC | 1.9 | -1.3 | x | -0.2 | -14.9 | -4.7
C[C@@H]1CN([C@H](C)CO)C(=O)c2cc(NS(=O)(=O)c3ccc(F)cc3)ccc2O[C@@H](C)CCCCO[C@@H]1CN(C)S(C)(=O)=O | -3.0 | 0.8 | 4.6[16.7 µM] | 43.5* | 11.3 | 17.3
O=C1Nc2ccccc2C1Cc1ccccn1 (stereo unspecified) | -0.6 | x | x | 48.3* | -2.5 | 2.5
C[C@H](CO)N1C[C@H](C)[C@@H](CN(C)CC2CC2)Oc2ccc(NC(=O)CCCN(C)C)cc2C1=O | 0.3 | 8.2 | 3.1[16.7 µM] | -5.9 | -8.3 | 7.3
CN(C)CCNc1ncnc2oc(-c3ccccc3)c(-c3ccccc3)c12 | 0.6 | 1.9 | -2.7 | x | 2.4 | 53.3*
CC(=O)Nc1nc(C)c(-c2csc(Nc3cccc(C(C)=O)c3)n2)s1 | 4.8 | -0.8 | x | 0.8 | 6.0 | -5.0
COc1ccc(-c2oc3ncnc(NCCCN(C)C)c3c2-c2ccc(OC)cc2)cc1 | 0.0 | 6.3 | -14.4 | x | -1.8 | 107.4
CCn1cc(S(=O)(=O)NCCc2ccc(OC)c(OC)c2)cn1 | -6.4 | -2.5 | x | 0.2 | -1.9 | 48.3*
COc1c(O[C@@H]2O[C@H](CO)[C@@H](O)[C@H](O)[C@H]2O)cc2c(c1OC)-c1ccc(SC)c(=O)cc1C(NC(C)=O)CC2 (stereo partly specified) | 13.8* | 2.9 | 24.3 | u | 1.8 | -5.8
SMILES | F508del corr | ERAP1 HTS inh | miR-122 sensor | E-sel inducer | DENV2 CPE | GSIS activator
Cc1ccc(S(=O)(=O)Nc2ccc3c(c2)C(=O)N([C@H](C)CO)C[C@@H](C)[C@H](CN(C)Cc2ccc(C(F)(F)F)cc2)OCCCC[C@@H](C)O3)cc1 | 3.3 | 1.2 | -12.0[16.7 µM] | x | -27.7 | -5.0
CCS(=O)(=O)N1CCCCN2[C@H](CO)[C@@H](c3ccc(-c4cccc(C#N)c4)cc3)[C@@H]2C1 | -1.3 | -0.4 | 27.0[16.7 µM] | -0.1 | 4.5 | 20.8
CC(=O)Nc1ccc(NC(=O)COC(=O)[C@@H]2CCCN2C(=O)c2cccs2)cc1 | 4.7 | 0.0 | -2.1 | -0.1 | 7.3 | 7.5
NC(=O)c1ccsc1NC(=O)COC(=O)[C@@H]1CCCN1C(=O)c1cccs1 | -6.8 | -3.4 | x | x | 122.1* | -6.6
C#CCOCCOCCOCCNc1nc(N2CCOCC2)nc(N2CCN(C(=O)[C@H](CCCN=C(N)N)n3cc(C(N)[C@@H](C)CC)nn3)CC2)n1 (stereo partly specified) | -2.6 | -3.9 | -1.0 | -0.1 | 118.7* | 6.9
CC(=O)Nc1ccc(S(=O)(=O)NC2=C(N3CCN(Cc4ccccc4)CC3)C(=O)c3ccccc3C2=O)cc1 | 14.8*! | 1.1 | -6.4 | -0.3 | -2.8 | -4.7
C[C@@H]1CCCCO[C@@H](CN(C)S(=O)(=O)c2ccc(Cl)cc2)[C@@H](C)CN([C@@H](C)CO)C(=O)c2cc(NC(=O)Nc3ccc4c(c3)OCO4)ccc2O1 | -2.8 | -1.3 | -2.1[16.7 µM] | -0.1 | -9.5 | 29.6
Cc1ccc(NC(=O)c2nc[nH]c2C(=O)Nc2ccccc2F)cc1 | 3.4 | 9.0 | 1.4 | 3.2 | 6.6 | 2.8
CCC(=O)N1[C@H](CO)[C@@H](c2ccccc2)C12CN(Cc1nccs1)C2 | 4.9 | 1.8 | x | -0.1 | 73.1* | -8.1
COc1ccc(C(C)=O)cc1Cn1c(C)c(C(=O)NCC(C)C)sc1=O | 2.4 | x | x | x | -1.6 | 7.1
Cc1noc(C)c1NC(=O)Nc1ccc2c(c1)C(=O)N([C@@H](C)CO)C[C@H](C)[C@@H](CN(C)Cc1ccc3c(c1)OCO3)OCCCC[C@@H](C)O2 | -1.3 | x | 5.9[16.7 µM] | -0.1 | -7.1 | -4.5
